In PMC8785363 (Leukemia, 2019):

How the values were obtained:
Human serum protein = Human serum protein binding; type: in vitro ADME; settings: 22 h incubation with the serum, mean ± SD, triplicate
[1] = tested on: B cells from healthy donors; experiment: Toxicity toward B cells from healthy donors; type: cell-based, human; settings: n=3
[2] = tested on: T cells from healthy donors; experiment: Toxicity toward T cells from healthy donors; type: cell-based, human; settings: n=3
primary CLL cells [3] = experiment: Induction of apoptosis / cell death in primary CLL cells; type: cell-based, human
[4] = Human serum protein binding; type: in vitro ADME; settings: human
FBS protein binding = type: in vitro ADME, bovine; settings: bovine
FBS protein = FBS protein binding; type: in vitro ADME, bovine; settings: 22 h incubation with the serum; mean ± SD, triplicate
primary CLL cells [5] = experiment: Mitochondrial outer membrane permeabilization; type: cell-based, human; settings: read-out: IC50 for MOMP induction; 24 h, DiOC6(3) staining; mean ± SD in 15 CLL samples
primary CLL cells [6] = experiment: Protein synthesis by [3H]leucine incorporation in primary CLL cells; type: cell-based, human; settings: primary CLL samples, 4 h after exposure
Mcl-1 = experiment: Immunoblot of Mcl-1 protein level in CLL cells; type: cell-based, human; settings: 24 h
Bcl-2 = experiment: Immunoblot of Bcl-2 protein level in CLL cells; type: cell-based, human; settings: 24 h
Bcl-XL = experiment: Immunoblot of Bcl-XL protein level in CLL cells; type: cell-based, human
Procedure, shortened: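 Primary CLL cells from patients (informed consent) exposed to test compound, then immunoblotted for Bcl-XL alongside Mcl-1, Bcl-2 and PARP. Cleaved PARP served as the apoptosis marker. Three CLL patient samples were run, and one representative blot is shown.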

[7] = human serum and fetal bovine serum; cited from earlier work

CC(/C=C/C(C)=C/[C@@H]1Cc2nc(cs2)CC[C@@H](N)CC(=O)O[C@@H](C)C/C(C)=C/C=C\C(=O)O1)=C\CN(C)C [Compound 3, des-methyl PatA]
Human serum protein binding (%) Fraction Bound (Human serum protein): 86.7 ± 4.7%
Human serum protein binding (%) Recovery (Human serum protein): 54.0 ± 2.6%
toxicity to normal B cells compared with CLL cells / PatA [1]: significantly lower toxicity
toxicity to normal T cells compared with CLL cells / PatA [2]: significantly lower toxicity

CC(/C=C/C(C)=C/[C@@H]1Cc2nc(cs2)[C@@H](C)C[C@@H](N)CC(=O)O[C@@H](C)C/C(C)=C/C=C\C(=O)O1)=C\CN(C)C [PatA (1), Pateamine A, reference compound]
IC50 (primary CLL cells [3]; Homo sapiens, CLL cell, 24 h, read-out: IC50, μM 10% FBS): 0.13 ± 0.08 µM
IC50 (primary CLL cells [3]; Homo sapiens, CLL cell, 24 h, read-out: IC50, μM 10% Plasma): 0.12 ± 0.09 µM
recovery at 22 h [4]: 80.4 ± 12.8%
fraction unbound at 22 h ([4]; serum): 0.026
recovery at 22 h (FBS protein binding; FBS protein binding (%) Recovery, 22 h incubation with the serum, mean ± SD, triplicate): 86.2%
fraction unbound at 22 h (FBS protein binding; serum): 0.013
FBS protein binding (%) Recovery (FBS protein): 86.3 ± 4.3%

CC(/C=C/C(C)=C/[C@@H]1Cc2nc(cs2)CCCCC(=O)O[C@@H](C)C/C(C)=C/C=C\C(=O)O1)=C\CN(C)C [DMDA PatA (2), des-methyl, des-amino PatA]
times less potent than PatA (primary CLL cells [3]; CLL cells in media with 10% autologous patient plasma): about 30 times
IC50 (primary CLL cells [3]; read-out: IC50 in one sample with 19% del11q, single CLL sample with 19% del11q): 4.32 µM
IC50 (primary CLL cells [5]): 4920 ± 1400 nM
Human serum protein binding (%) Fraction Bound (Human serum protein): 99.6 ± 0.1%
Human serum protein binding (%) Recovery (Human serum protein): 38.1 ± 7.5%
Human serum protein binding (%) Fraction Bound (Human serum protein; listed as DMDAPatA): 99.7%
Human serum protein binding (%) Recovery (Human serum protein; listed as DMDAPatA): 31.4%
FBS protein binding (%) Fraction Bound (FBS protein): 99.1 ± 0.1%
FBS protein binding (%) Recovery (FBS protein): 78.3 ± 2.7%
inhibition of protein synthesis ([3H]leucine incorporation) (primary CLL cells [6]): inhibited protein synthesis
effect on Mcl-1 protein level (Mcl-1): reduced levels
effect on Bcl-2 expression (Bcl-2): without affecting the expression
effect on Bcl-XL expression (Bcl-XL): without affecting the expression
stability in human serum compared with fetal bovine serum [7]: similar
